proKLK7 act: proKLK7 zymogen activators, primary screen, biochemical, fluorescence intensity; Kallikrein-7 (Homo sapiens), P49862; purified proKLK7, EDANS-DABCYL substrate fluorescence; 100% is mature enzyme control, 0% vehicle; activation, % at 7 µM; AID 652039, 2013; actives 0.9% (n = 370,000);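 active means activation above the mean of all tested compounds plus 3 SD, computed per campaign excluding outliers beyond control limits, cut at about 13% in these data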
Target sequence (P49862 whole entry, looked up): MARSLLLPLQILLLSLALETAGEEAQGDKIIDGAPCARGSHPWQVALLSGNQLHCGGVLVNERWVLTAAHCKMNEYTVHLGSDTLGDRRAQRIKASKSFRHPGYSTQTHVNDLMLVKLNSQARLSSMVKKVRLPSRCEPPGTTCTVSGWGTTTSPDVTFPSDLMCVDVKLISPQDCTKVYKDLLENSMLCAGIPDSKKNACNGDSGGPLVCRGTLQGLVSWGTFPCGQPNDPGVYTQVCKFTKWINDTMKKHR
ADAM17 inh: ADAM17 inhibitors, primary screen, biochemical, QFRET; recombinant ADAM17, EDANS/DABCYL FRET peptide cleavage; inhibition, % at 6.95 µM; actives 0.83% (n = 370,000); AID 720648, 2013;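 active means inhibition above the mean of compounds lying between control limits plus 3 SD, set per campaign, cut at about 8.5% in these data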;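 further: 0% = DMSO-only wells as the low control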
NR2E3 ag-1: NR2E3 agonists in two-hybrid cells, primary screen, cell-based, luminescence, CHO-S, Gal4-NCOR/VP16-NR2E3; luciferase; inhibition of corepressor binding, % at 3.98 µM; actives 0.35% (n = 360,000); AID 602229, 2012;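 active means inhibition above the mean of all tested compounds plus 3 SD, cut at about 70% in these data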;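 further: 0% = DMSO with NR2E3 transfected cells and 100% = cells lacking NR2E3 construct; higher means lower luciferase signal from less NR2E3 corepressor binding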
Target sequence (Q9Y5X4 whole entry, looked up, the tested form may be a part): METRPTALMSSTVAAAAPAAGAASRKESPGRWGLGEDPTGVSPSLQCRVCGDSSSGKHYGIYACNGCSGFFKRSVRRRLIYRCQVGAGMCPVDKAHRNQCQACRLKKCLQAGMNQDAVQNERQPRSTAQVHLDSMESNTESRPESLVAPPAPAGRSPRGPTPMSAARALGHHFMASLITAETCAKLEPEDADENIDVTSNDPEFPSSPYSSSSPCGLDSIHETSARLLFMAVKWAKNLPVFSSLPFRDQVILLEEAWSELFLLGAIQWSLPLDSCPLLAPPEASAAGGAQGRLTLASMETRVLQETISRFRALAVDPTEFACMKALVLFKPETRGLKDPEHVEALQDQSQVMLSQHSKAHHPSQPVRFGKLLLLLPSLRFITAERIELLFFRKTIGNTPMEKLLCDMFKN
NR2E3 ag-2: inhibitors of NR2E3-RetCOR corepressor binding, primary screen, NR2E3 agonist project, biochemical, TR-FRET, GST-NR2E3, biotin-RetCOR; AID 2300, 2010; 1536-well; actives 0.12% (n = 320,000); inhibition of corepressor binding, % at 4.78 µM; Photoreceptor-specific nuclear receptor (Homo sapiens), Q9Y5X4;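 active means percent inhibition above the cutoff of mean plus 3 SD of all tested compounds, set per screening campaign, cut at about 20% in these data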;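 further: 0% = DMSO wells and 100% = biotin wells as full block of FRET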
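System: GST-tagged NR2E3 plus biotinylated RetCOR corepressor; Buffer or medium: pH 7.5 Tris-based buffer; Probe or stimulus: RetCOR corepressor, biotinylated, 7 nM; Doses: compound at 4.8 µM, single dose; Schedule: 5 h incubation at 4 °C; Technique: time-resolved FRET; Evaluation: percent inhibition of TR-FRET ratio; Replication: one well per compound, singlicate testing.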
ADAM10 inh: human ADAM10 inhibitors, primary screen, biochemical, QFRET, HTS. inhibition, % at 7 µM. AID 720582, 2013. actives 0.62% (n = 370,000). recombinant ADAM10, EDANS/DABCYL FRET peptide cleavage, 3 h;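 active means inhibition above a per-campaign cutoff equal to the mean of compounds falling between control-based bounds plus 3 SD, cut at about 20% in these data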;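 further: 0% = DMSO wells while the 100% control is not disclosed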
JMJD2C inh: inhibitors of GASC-1 histone demethylase, primary screen, biochemical, fluorescence, DELFIA europium | Lysine-specific demethylase 4C (Homo sapiens), Q9H3R0 | GST-JMJD2C(1-420) H3K9me3 demethylation | inhibition, % at 2.35 µM | actives 0.069% (n = 330,000) | AID 2099, 2009;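 active means more than half of a compound's replicate wells show inhibition beyond 50%, single wells judged on their own value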;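 further: signal counts dimethyl H3K9 product captured on neutravidin plate; 0% = median of DMSO wells and 100% = 0.3 times that DMSO median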
An asterisk follows results filed as active; i = inactive; nt = no result given. An excerpt weighted towards active compounds, which were near 2.5% of everything screened.

SMILES	proKLK7 act	ADAM17 inh	NR2E3 ag-1	NR2E3 ag-2	ADAM10 inh	JMJD2C inh
COc1cc(OC)cc(C(=O)Nc2ccc(-n3cnnn3)c(C)c2)c1	-0.5	-4.8	-41.8	-1.4	2.5	88.8*
Oc1ccc(Br)cc1-c1nc2cnccn2c1NC1CCCC1	49.3*	-106.0	-4.1	-0.5	-361.6	-1.1
C=CCC[C@H](Cc1ccc(F)cc1)C(=O)OC[C@@H](NC(=O)[C@@H](CC=C)CC(=O)N[C@@H](CO)Cc1ccccc1)C(C)(C)C	0.2	8.2	20.7	nt	20.5*	2.0
C[C@@H]1CCCCO[C@H](CN(C)Cc2ccc(Cl)c(Cl)c2)[C@H](C)CN([C@@H](C)CO)C(=O)c2cc(NC(=O)Nc3ccc(F)cc3)ccc2O1	-0.7	1.9	2.2	nt	6.6	nt
CCn1c(SCC(=O)Nc2nc(-c3ccc(C)cc3)cs2)nnc1-c1ccccc1O	0.3	14.8*	-28.4	0.0	3.6	2.5
CCS(=O)(=O)N1Cc2cc(C(=O)N(C)C)nc(-c3cccc(-c4ccc(F)cc4)c3)c2[C@H]1CCO	-0.8	4.1	1.2	nt	-8.7	nt
O=C(CN[C@@H](Cc1c[nH]c2ccccc12)C(=O)NCCc1c[nH]c2ccccc12)NC1CCCCC1	nt	-0.1	nt	nt	3.8	nt
C[C@H](CO)N1C[C@H](C)[C@@H](CN(C)S(=O)(=O)c2ccc(F)cc2)Oc2ccc(NC(=O)C3CC3)cc2C1=O	-0.2	-0.4	-14.3	nt	7.7	62.0*
O=C(COC(=O)CNC(=O)c1ccc(-c2ccccc2)cc1)NCc1ccco1	-0.2	-2.8	1.0	4.3	3.4	-17.1
COC(=O)[C@]12C[C@H](CC(=O)NCc3ccccc3)C(=O)N(Cc3ccco3)C1=C[C@H](C(C)(C)C)O[C@@H]2C	0.1	2.6	nt	nt	2.5	nt
Cc1ccc(/C=c2\s/c(=C(/C#N)C(=O)N3CCCC3)n(Cc3ccco3)c2=O)s1	-0.4	1.9	-23.4	-1.5	20.1*	1.6
CCCC/C(O)=C1\C(=O)CCCC1=NCCc1c(C)[nH]c2ccc(OC)cc12	0.6	1.2	-1.9	0.0	5.1	2.2
O=C(CCC1CCCN(C(=O)C2(c3ccccc3)CC2)C1)N1CCN(c2ccccn2)CC1 (stereo unspecified)	-0.5	-4.2	-10.3	8.1	-11.1	8.8
CCC(=O)N1CCc2cc(Br)c(S(=O)(=O)NCCCN(C)Cc3ccccc3)cc21	-0.4	2.9	nt	nt	-4.8	nt
Cc1cc(C2=NNC(=NC3CC3)SC2)c(C)n1-c1ccccc1	-0.9	-3.5	80.4*	nt	-4.5	-20.5
CCCCC(=O)N(C)c1c(C)nc2ccc(C(=O)NCCOc3ccc(OC)cc3)cn12	0.4	-3.2	-10.5	nt	-10.2	nt
Cc1cccc(C2C3=C(Nc4[nH]n(-c5ccccc5)c(=O)c42)c2ccccc2C3=O)c1 (stereo unspecified)	0.0	9.8*	-7.8	nt	16.4	27.9
COC(=O)[C@]12CCCCC=C1N(Cc1ccc(OC)cc1)C(=O)[C@@H]2CC(=O)NCCC(C)C	0.6	1.1	nt	nt	4.5	nt
O=C(NCCc1ccccc1F)c1ccc(Sc2ccccc2Cl)c([N+](=O)[O-])c1	0.7	0.1	nt	nt	-0.7	nt
COc1ccc(C(=O)COc2ccc3ccc(=O)oc3c2)c(OC)c1	-6.8	-107.3	4.8	2.1	-289.4	-2.2
Cc1cccn2c(=O)c(C(=O)NC3CC(C)CC(C)(C)C3)c(O)nc12 (stereo unspecified)	0.1	-3.9	-4.3	2.3	-3.2	52.5*
CCN(CC)CCNC(=O)c1cc2c(-c3ccc(Cl)cc3)nn(C)c2s1	16.6*	-184.1	-5.9	4.4	i	16.5
Cc1cc(Cl)ccc1-c1cc2nc(NCCCN(C)C)n(C)c(=O)c2s1	-0.3	-7.0	6.2	nt	-16.0	nt
CC(C)(C)NNC(=S)Nc1cccc(C(F)(F)F)c1	-0.2	1.0	8.6	1.8	6.5	54.2*
CCOC(=O)Cn1nc(-c2ccc(Cl)cc2)ccc1=O	-0.6	-8.9	-13.0	3.1	-11.2	-10.7
SMILES	proKLK7 act	ADAM17 inh	NR2E3 ag-1	NR2E3 ag-2	ADAM10 inh	JMJD2C inh
O=C(CN1CCCN(S(=O)(=O)c2ccc(Br)s2)CC1)Nc1ccc(Cl)cc1	-0.1	1.6	19.7	-0.3	20.0*	-0.2
N#CC1(Nc2ccc(-c3ccc(NC4(C#N)CCCC4)cc3)cc2)CCCC1	-0.3	18.5*	27.5	nt	21.8*	nt
CC(C)(C)OC(=O)NCCCCCNC(=O)c1nc[nH]c1C(=O)NCc1ccc(CNC(=O)OC(C)(C)C)cc1	0.3	12.4*	79.4*	nt	22.6*	2.2
C=CCNC(=O)c1cc2c(=O)n3cc(C)ccc3nc2nc1NCC1CCCO1 (stereo unspecified)	nt	nt	nt	1.2	nt	-5.9
C[C@H](NC(=O)OCc1ccccc1)C(=O)NNC(=O)[C@H](Cc1ccccc1)NC(=O)OC(C)(C)C	-0.2	2.1	-7.0	8.1	2.6	19.3
Cc1cc(NC(=O)c2ccc3c(c2)C(=O)N(Cc2ccccc2)C3=O)no1	-0.3	-4.2	12.8	-1.0	-9.2	0.4
CC(C)(C)OC(=O)NCc1ccc(CNC(=O)c2nc[nH]c2C(=O)NCc2ccc(CNC(=O)OC(C)(C)C)cc2)cc1	-0.1	12.0*	2.6	nt	10.6	-6.8
NC(=O)c1ncn([C@@H]2O[C@H](CNCc3ccccc3C#Cc3ccccc3)[C@@H](O)[C@H]2O)n1	0.1	-5.2	-14.9	nt	-16.6	nt
Cn1c2ccccc2c(=O)n2c(=O)c3ccccc3cc12	nt	nt	nt	28.8*	nt	-3.7
O=C(c1ccc(Cl)c(Cl)c1)N1CCC(=O)N(C(COCc2cccc(Cl)c2)Cc2ccccc2)CC1 (stereo unspecified)	0.9	12.7*	-2.6	1.6	28.5*	16.2
COc1ccc(NC(=O)N(C)C[C@@H]2Oc3ccc(NC(=O)NC(C)C)cc3CC(=O)N([C@H](C)CO)C[C@@H]2C)cc1	-0.2	-3.1	-7.9	nt	3.6	nt
CCCS(=O)(=O)NC(=O)C1(C)CCN(C(=O)c2ccc(OC)cc2)C1 (stereo unspecified)	nt	nt	6.9	nt	nt	nt
Cc1cc(C)cc(NC(=O)OC2CCC23CCCCC3)c1 (stereo unspecified)	0.3	2.1	nt	nt	6.8	nt
